Active and inactive are the calls of the source. The rule behind the calls is not given here.
Assays:
Huh-7 [1] = assay: Induction of apoptosis in human HuH7 cells assessed as necrotic cells at 1 uM after 72 hrs by Annexin V-FITC/propidium iodide staining-based flow cytometric analysis (reference value: 0.43%); type: functional
Huh-7 [2] = assay: Cytotoxicity against human HuH7 cells after 24 hrs by RTCA analysis; type: functional, cell-based; conditions: Huh-7, 24 h
Outline: (§1)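 xCELLigence impedance real-time growth assay. Huh7 (2000) or Mahlavu (1000) cells plated, treated after 24 h at log phase with a 2-fold dilution series (4 steps) from a top concentration of 1. Cell index recorded every 10 min for 24 h, then every 30 min. Growth inhibition normalized to DMSO; IC50 taken at 24, 48, 72 h.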

Mahlavu [3] = assay: Cell cycle arrest in human Mahlavu cells assessed as accumulation of cells at subG1 phase at 1 uM after 48 hrs by propidium iodide staining-based flow cytometric analysis (reference value: 22.6%); type: functional
MCF-10A = assay: Cytotoxicity against human MCF10A cells after 72 hrs by SRB assay; type: cell-based
Huh-7 [4] = assay: Cell cycle arrest in human HuH7 cells assessed as accumulation of cells at G1 phase at 1 uM after 24 hrs by propidium iodide staining-based flow cytometric analysis (reference value: 41.7%); type: functional
Mahlavu [5] = assay: Induction of apoptosis in human Mahlavu cells assessed as early apoptotic cells at 1 uM after 24 hrs by Annexin V-FITC/propidium iodide staining-based flow cytometric analysis (reference value: 0.09%); type: functional
Huh-7 [6] = assay: Cytotoxicity against human HuH7 cells after 48 hrs by RTCA analysis; type: functional, cell-based; conditions: Huh-7, 48 h; outline: as §1
Mahlavu [7] = assay: Induction of apoptosis in human Mahlavu cells assessed as necrotic cells at 1 uM after 48 hrs by Annexin V-FITC/propidium iodide staining-based flow cytometric analysis (reference value: 0.07%); type: functional
MCF7 = assay: Cytotoxicity against human MCF7 cells after 72 hrs by SRB assay; type: functional, cell-based; conditions: Homo sapiens, MCF7, 72 h; read-out: IC50
Outline: (§2)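 SRB assay. Cells plated per well (HCT116 3000; Huh7, Hep3B, HepG2, MCF-7 2000; Mahlavu, FOCUS, SNU475 1000) and grown 24 h. Compounds came from 20 mM DMSO stocks and were tested in triplicate, 40 to 2,5 (or 2,5 to 0,03) per printed range, for 72 h. Cells fixed in 10% TCA, stained with 0.4% SRB, dye dissolved in 10 mM Tris, A515 read. IC50 derived after DMSO normalization.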

Mahlavu [8] = assay: Down-regulation of cyclin E protein expression in human Mahlavu cells at 1 uM after 24 to 72 hrs by Western blot analysis; type: functional, cell-based
HepG2 = assay: Cytotoxicity against human HepG2 cells after 72 hrs by SRB assay; type: functional, cell-based; conditions: Homo sapiens, HepG2, 72 h; read-out: IC50; outline: as §2
Huh-7 [9] = assay: Induction of apoptosis in human HuH7 cells assessed as early apoptotic cells at 1 uM after 48 hrs by Annexin V-FITC/propidium iodide staining-based flow cytometric analysis (reference value: 0.02%); type: functional
Mahlavu [10] = assay: Induction of apoptosis in human Mahlavu cells assessed as late apoptotic cells at 1 uM after 24 hrs by Annexin V-FITC/propidium iodide staining-based flow cytometric analysis (reference value: 1.28%); type: functional
Huh-7 [11] = assay: Cell cycle arrest in human HuH7 cells assessed as accumulation of cells at G2/M phase at 1 uM after 24 hrs by propidium iodide staining-based flow cytometric analysis (reference value: 37.3%); type: functional
Mahlavu [12] = assay: Cytotoxicity against human Mahlavu cells after 72 hrs by SRB assay; type: functional, cell-based; conditions: Homo sapiens, Mahlavu, 72 h; read-out: IC50; outline: as §2
Mahlavu [13] = assay: Cell cycle arrest in human Mahlavu cells assessed as accumulation of cells at G1 phase at 1 uM after 48 hrs by propidium iodide staining-based flow cytometric analysis (reference value: 43.5%); type: functional
Huh-7 [14] = assay: Cell cycle arrest in human HuH7 cells assessed as accumulation of cells at G1 phase at 1 uM after 72 hrs by propidium iodide staining-based flow cytometric analysis (reference value: 51.6%); type: functional
Mahlavu [15] = assay: Cell cycle arrest in human Mahlavu cells assessed as accumulation of cells at S phase at 1 uM after 48 hrs by propidium iodide staining-based flow cytometric analysis (reference value: 11.6%); type: functional
Huh-7 [16] = assay: Cell cycle arrest in human HuH7 cells assessed as accumulation of cells at subG1 phase at 1 uM after 48 hrs by propidium iodide staining-based flow cytometric analysis (reference value: 3.2%); type: functional
Huh-7 [17] = assay: Down-regulation of cyclin-B1 protein expression in human HuH7 cells at 1 uM after 24 to 72 hrs by Western blot analysis; type: functional, cell-based
Huh-7 [18] = assay: Down-regulation of CDK2 protein expression in human HuH7 cells at 1 uM after 24 to 72 hrs by Western blot analysis; type: functional, cell-based
Huh-7 [19] = assay: Cell cycle arrest in human HuH7 cells assessed as accumulation of cells at G2/M phase at 1 uM after 48 hrs by propidium iodide staining-based flow cytometric analysis (reference value: 33.5%); type: functional
Huh-7 [20] = assay: Cell cycle arrest in human HuH7 cells assessed as accumulation of cells at S phase at 1 uM after 48 hrs by propidium iodide staining-based flow cytometric analysis (reference value: 19.1%); type: functional
Huh-7 [21] = assay: Induction of apoptosis in human HuH7 cells assessed as viable cells at 1 uM after 48 hrs by Annexin V-FITC/propidium iodide staining-based flow cytometric analysis (reference value: 97.42%); type: functional; conditions: Huh-7, 48 h, read-out: Activity
Hep 3B2 = assay: Cytotoxicity against human Hep3B cells after 72 hrs by SRB assay; type: functional, cell-based; conditions: Homo sapiens, Hep3B, 72 h; read-out: IC50; outline: as §2
Mahlavu [22] = assay: Induction of apoptosis in human Mahlavu cells assessed as late apoptotic cells at 1 uM after 48 hrs by Annexin V-FITC/propidium iodide staining-based flow cytometric analysis (reference value: 1.45%); type: functional
Mahlavu [23] = assay: Induction of apoptosis in human Mahlavu cells assessed as viable cells at 1 uM after 48 hrs by Annexin V-FITC/propidium iodide staining-based flow cytometric analysis (reference value: 98.48%); type: functional; conditions: read-out: Activity

COc1ccc2c3c(c4cc(OC)c(OC)cc4c2c1)CN1CCCC[C@@H]1C3
Activity (Huh-7 [1]): 0.34%
IC50 (Huh-7 [2]): 1.4 µM
Activity (Mahlavu [3]): 28.3%
IC50 (MCF-10A): 0.14 µM
Activity (Huh-7 [4]): 43.1%
Activity (Mahlavu [5]): 0.12%
IC50 (Huh-7 [6]): 0.7 µM
Activity (Mahlavu [7]): 1.16%
IC50 (MCF7): 0.005 µM
Activity (Mahlavu [8]): Active
IC50 (HepG2): 0.06 µM
Activity (Huh-7 [9]): 0.18%
Activity (Mahlavu [10]): 5.08%
Activity (Huh-7 [11]): 27.4%
IC50 (Mahlavu [12]): 0.016 µM
Activity (Mahlavu [13]): 44.6%
Activity (Huh-7 [14]): 24.3%
Activity (Mahlavu [15]): 10.5%
Activity (Huh-7 [16]): 7.5%
Activity (Huh-7 [17]): Active
Activity (Huh-7 [18]): Active
Activity (Huh-7 [19]): 24.4%
Activity (Huh-7 [20]): 13.5%
viability at 1 µM (Huh-7 [21]): 93.8%
IC50 (Hep 3B2): 0.016 µM
Activity (Mahlavu [22]): 7.07%
viability at 1 µM (Mahlavu [23]): 91.8%

COc1ccc2c3c(c4cc(OC)c(OC)cc4c2c1)CN1CCCCC1C3O (racemic)
Activity (Huh-7 [1]): 0.13%
IC50 (Huh-7 [2]): 0.8 µM
Activity (Mahlavu [3]): 20.4%
IC50 (MCF-10A): 0.2 µM
Activity (Huh-7 [4]): 31.6%
Activity (Mahlavu [5]): 0.04%
IC50 (Huh-7 [6]): 0.5 µM
Activity (Mahlavu [7]): 0.07%
IC50 (MCF7): 0.001 µM
Activity (Mahlavu [8]): Active
IC50 (HepG2): 2.7 µM
Activity (Huh-7 [9]): 0.07%
Activity (Mahlavu [10]): 1.54%
Activity (Huh-7 [11]): 32.1%
IC50 (Mahlavu [12]): 0.01 µM
Activity (Mahlavu [13]): 37.2%
Activity (Huh-7 [14]): 17.9%
Activity (Mahlavu [15]): 9.5%
Activity (Huh-7 [16]): 25.4%
Activity (Huh-7 [17]): Active
Activity (Huh-7 [18]): Active
Activity (Huh-7 [19]): 18.1%
Activity (Huh-7 [20]): 21%
viability at 1 µM (Huh-7 [21]): 94.2%
IC50 (Hep 3B2): 0.017 µM
Activity (Mahlavu [22]): 0.98%
viability at 1 µM (Mahlavu [23]): 99%

Source: ChEMBL document CHEMBL4316592, “Synthesis of new derivatives of boehmeriasin A and their biological evaluation in liver cancer” (Eur J Med Chem, 2019)
